From ChEMBL document CHEMBL1123750, “Imidazole anticonvulsants: structure-activity relationships of [(biphenylyloxy)alkyl]imidazoles” (1987)

Legend:
Type in all cases: functional
Mus musculus [1] = assay: Effective dose to produce anticonvulsant activity using maximal electroshock assay (MES) evaluated in mice after oral administration
How it was run: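 Mice given oral doses as a suspension in 5% acacia/water. Corneal electroshock (40 mA, 0.1 s, ac). Retest at the time of peak effect with at least four doses, 12 mice per dose. ED50 is for prevention of tonic-extensor convulsions, by Litchfield–Wilcoxon with 95% confidence limits.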

Mus musculus [2] = assay: Effective dose to produce anticonvulsant activity using horizontal screen test (HS) evaluated in mice after oral administration
How it was run: (§1)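 Fasted male CF1 mice (20–25 g), oral suspension in 5% acacia/water. Each mouse placed on a screen, rod rotated 180°, and return to the top within 1 min scored. Peak time found at 0.5–4 h. Retest at that time with at least four doses, 12 mice per dose. ED50 by Litchfield–Wilcoxon with 95% confidence limits.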

Mus musculus [3] = assay: Anticonvulsant activity using hexobarbital-induced (100 mg/kg dose was administered intraperitoneally) sleeping time assay evaluated in mice
How it was run: (§2)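 Groups of 10 fasted mice dosed orally with test compound in 5% acacia/water; at the previously determined time of peak effect, hexobarbital given ip, solubilized with stoichiometric NaOH. Duration of loss of righting reflex monitored. Mean ± SEM for 10 animals, compared against vehicle controls.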

Mus musculus [4] = assay: Time to peak anticonvulsant effect (TPE) evaluated in mice after oral administration
How it was run: (§3)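 Three groups of mice given a range of oral doses in 5% acacia/water. Challenged by corneal MES (40 mA, 0.1 s, ac) at 0.5, 1, 2, 3 and 4 h posttreatment. Time of peak protection against seizures recorded.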

Mus musculus [5] = assay: Anticonvulsant activity using hexobarbital-induced (100 mg/kg dose was administered intraperitoneally)sleeping time assay evaluated in mice; how it was run: as §2
Mus musculus [6] = assay: Anticonvulsant activity using hexobarbital-induced (100 mg/kg dose was administered intraperitoneally) sleeping time assay evaluated in mice after oral administration; how it was run: as §2
Mus musculus [7] = assay: Time to peak anticonvulsant effect (TPE) was determined in mice after oral administration; how it was run: as §3
Mus musculus [8] = assay: Effective dpse to produce anticonvulsant activity using horizontal screen test (HS) evaluated in mice after oral administration; how it was run: as §1

Structure (SMILES): c1ccc(OCCn2ccnc2)cc1
- ED50 (Mus musculus [1]): 130 mg/kg
- ED50 (Mus musculus [2]): > 280 mg/kg
- Hexobarb ST (Mus musculus [3]): 434.2 min
- TPE (Mus musculus [4]): 4 h

Structure (SMILES): O=C(Cn1ccnc1)c1ccc2ccccc2c1 [NAFIMIDONE]
- ED50 (Mus musculus [1]): 56 mg/kg

Structure (SMILES): CC(O)(Cn1ccnc1)c1ccc2c(c1)Cc1ccccc1-2 (centres undefined)
- ED50 (Mus musculus [1]): 10 mg/kg

Structure (SMILES): Cl.c1ccc(-c2ccc(OCCn3ccnc3)cc2)cc1
- ED50 (Mus musculus [1]): 44 mg/kg
- ED50 (Mus musculus [2]): > 400 mg/kg
- Hexobarb ST (Mus musculus [5]): 697.5 min
- TPE (Mus musculus [4]): 2 h

Structure (SMILES): Cl.c1ccc(-c2ccccc2OCCn2ccnc2)cc1
- ED50 (Mus musculus [1]): 15.5 mg/kg
- ED50 (Mus musculus [2]): 320 mg/kg
- Hexobarb ST (Mus musculus [6]): 252.1 min
- TPE (Mus musculus [7]): 1 h

Structure (SMILES): Cl.c1ccc(-c2ccccc2OCCCn2ccnc2)cc1
- ED50 (Mus musculus [1]): 21.3 mg/kg
- ED50 (Mus musculus [2]): > 280 mg/kg
- Hexobarb ST (Mus musculus [3]): 126.7 min
- TPE (Mus musculus [4]): 1 h

Structure (SMILES): O=C1NC(=O)C(c2ccccc2)(c2ccccc2)N1 [PHENYTOIN]
- ED50 (Mus musculus [1]): 9.4 mg/kg
- ED50 (Mus musculus [8]): 210 mg/kg
- TPE (Mus musculus [4]): 1 h

Structure (SMILES): Cl.c1ccc(-c2ccccc2OCCCCn2ccnc2)cc1
- ED50 (Mus musculus [1]): 29.8 mg/kg
- ED50 (Mus musculus [2]): > 200 mg/kg
- Hexobarb ST (Mus musculus [3]): 124.3 min
- TPE (Mus musculus [4]): 0.5 h

Structure (SMILES): Cl.c1ccc(-c2cccc(OCCn3ccnc3)c2)cc1
- ED50 (Mus musculus [1]): 20.5 mg/kg
- ED50 (Mus musculus [2]): > 200 mg/kg
- Hexobarb ST (Mus musculus [3]): 334 min
- TPE (Mus musculus [4]): 4 h
